From ChEMBL document CHEMBL4715745, “Synthesis and biological evaluation of novel FK228 analogues as potential isoform selective HDAC inhibitors” (Eur J Med Chem, 2016)
Blank lines part the entries; values can stand above or below the compound they belong to.

Experiments:
[1] = molecular target: T1, Protein deacetylase HDAC6 (Mus musculus, UniProt Q9Z2V5); experiment: Inhibition of mouse HDAC6 expressed in 293T cells using Ac-KGLGK(Ac)-MCA as substrate incubated for 30 mins in presence of 0.1 mM DTT by fluorescence plate reader assay; design: species or system HEK293T
T1 sequence (Q9Z2V5 whole entry): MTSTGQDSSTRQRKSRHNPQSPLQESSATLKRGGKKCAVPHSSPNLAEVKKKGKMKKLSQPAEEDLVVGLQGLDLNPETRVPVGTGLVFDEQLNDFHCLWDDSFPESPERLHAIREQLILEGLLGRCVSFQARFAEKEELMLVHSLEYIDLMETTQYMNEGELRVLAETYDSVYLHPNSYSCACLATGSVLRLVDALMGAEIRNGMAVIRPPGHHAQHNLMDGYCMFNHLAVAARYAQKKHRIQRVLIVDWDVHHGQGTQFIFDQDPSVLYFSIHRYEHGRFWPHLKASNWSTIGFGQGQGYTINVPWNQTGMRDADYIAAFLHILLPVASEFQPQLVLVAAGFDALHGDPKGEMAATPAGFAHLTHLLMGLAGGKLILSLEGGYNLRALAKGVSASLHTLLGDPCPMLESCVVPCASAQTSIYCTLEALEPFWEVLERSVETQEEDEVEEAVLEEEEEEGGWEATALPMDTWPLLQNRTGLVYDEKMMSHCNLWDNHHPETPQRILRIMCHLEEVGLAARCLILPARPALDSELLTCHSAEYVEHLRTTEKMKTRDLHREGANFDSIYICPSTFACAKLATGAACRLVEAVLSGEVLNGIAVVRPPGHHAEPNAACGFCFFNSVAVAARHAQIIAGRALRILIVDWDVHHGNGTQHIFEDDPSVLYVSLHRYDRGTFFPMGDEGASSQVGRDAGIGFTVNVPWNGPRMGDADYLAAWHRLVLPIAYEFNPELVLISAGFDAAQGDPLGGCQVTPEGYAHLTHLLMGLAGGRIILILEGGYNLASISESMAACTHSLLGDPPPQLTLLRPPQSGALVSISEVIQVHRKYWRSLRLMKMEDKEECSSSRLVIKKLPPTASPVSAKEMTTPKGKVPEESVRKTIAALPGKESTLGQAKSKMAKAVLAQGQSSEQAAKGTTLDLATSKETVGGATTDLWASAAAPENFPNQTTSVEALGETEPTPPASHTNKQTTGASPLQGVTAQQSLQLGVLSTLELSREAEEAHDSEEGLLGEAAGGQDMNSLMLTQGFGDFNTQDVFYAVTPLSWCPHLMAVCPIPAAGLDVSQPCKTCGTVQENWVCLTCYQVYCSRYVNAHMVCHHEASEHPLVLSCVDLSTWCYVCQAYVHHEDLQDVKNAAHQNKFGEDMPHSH
Method in brief: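 HDAC enzyme assay run in the presence of 0.1 mM dithiothreitol (DTT); IC₅₀ determined.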

OVCAR-4 = experiment: Growth inhibition of human OVCAR-4 cells measured after 48 hrs by sulforhodamine B assay; format: functional
Method in brief: (§1)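 Panel of 39 human cancer cell lines tested at the Japanese Foundation for Cancer Research. Five concentrations per compound, spanning 10⁻¹¹–10⁻⁷ M, 10⁻¹⁰–10⁻⁶ M or 10⁻⁸–10⁻⁴ M, were used to build dose-response curves. GI₅₀ is the concentration giving 50% growth inhibition relative to control.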

MKN-74 = experiment: Growth inhibition of human MKN-74 cells measured after 48 hrs by sulforhodamine B assay; format: functional; method in brief: as §1
KM12 = experiment: Growth inhibition of human KM12 cells measured after 48 hrs by sulforhodamine B assay; format: functional; method in brief: as §1
[2] = Growth inhibition of human HBC5 cells measured after 48 hrs by sulforhodamine B assay; format: functional; method in brief: as §1
[3] = Selectivity index, ratio of IC50 for mouse HDAC6 expressed in 293T cells to IC50 for human HDAC1 expressed in 293T cells using Ac-KGLGK(Ac)-MCA as substrate incubated for 30 mins in presence of 0.1 mM DTT by fluorescence plate reader assay; settings: 0.5 h
Method in brief: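 Ratio of HDAC6 IC₅₀ to HDAC1 IC₅₀, taken as selectivity for class I HDAC1 over class II HDAC6. Both enzyme assays were run in the presence of 0.1 mM DTT.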

NCI-H23 = experiment: Growth inhibition of human NCI-H23 cells measured after 48 hrs by sulforhodamine B assay; format: functional; method in brief: as §1
HT-29 = experiment: Growth inhibition of human HT-29 cells measured after 48 hrs by sulforhodamine B assay; format: functional; method in brief: as §1
MKN-28 = experiment: Growth inhibition of human MKN-28 cells measured after 48 hrs by sulforhodamine B assay; format: functional; method in brief: as §1
HCT-116 = experiment: Growth inhibition of human HCT-116 cells measured after 48 hrs by sulforhodamine B assay; format: functional; method in brief: as §1
MKN-1 = experiment: Growth inhibition of human MKN-1 cells measured after 48 hrs by sulforhodamine B assay; format: functional; method in brief: as §1
DMS-114 = experiment: Growth inhibition of human DMS-114 cells measured after 48 hrs by sulforhodamine B assay; format: functional; method in brief: as §1
SNB-75 = experiment: Growth inhibition of human SNB-75 cells measured after 48 hrs by sulforhodamine B assay; format: functional; method in brief: as §1
OVCAR-8 = experiment: Growth inhibition of human OVCAR-8 cells measured after 48 hrs by sulforhodamine B assay; format: functional; method in brief: as §1
A549 = experiment: Growth inhibition of human A549 cells measured after 48 hrs by sulforhodamine B assay; format: functional; method in brief: as §1
DU-145 = experiment: Growth inhibition of human DU-145 cells measured after 48 hrs by sulforhodamine B assay; format: functional; method in brief: as §1
LOX IMVI = experiment: Growth inhibition of human LOX IMVI cells measured after 48 hrs by sulforhodamine B assay; format: functional; method in brief: as §1
[4] = Growth inhibition of human HBC4 cells measured after 48 hrs by sulforhodamine B assay; format: functional; method in brief: as §1
SF-268 = experiment: Growth inhibition of human SF-268 cells measured after 48 hrs by sulforhodamine B assay; format: functional; method in brief: as §1
NCI-H226 = experiment: Growth inhibition of human NCI-H226 cells measured after 48 hrs by sulforhodamine B assay; format: functional; method in brief: as §1
SK-OV-3 = experiment: Growth inhibition of human SK-OV-3 cells measured after 48 hrs by sulforhodamine B assay; format: functional; method in brief: as §1
[5] = Growth inhibition of human BSY1 cells measured after 48 hrs by sulforhodamine B assay; format: functional; settings: BSY-1; method in brief: as §1
ACHN = experiment: Growth inhibition of human ACHN cells measured after 48 hrs by sulforhodamine B assay; format: functional; method in brief: as §1
NCI-H522 = experiment: Growth inhibition of human NCI-H522 cells measured after 48 hrs by sulforhodamine B assay; format: functional; method in brief: as §1
SF-295 = experiment: Growth inhibition of human SF-295 cells measured after 48 hrs by sulforhodamine B assay; format: functional; method in brief: as §1
SF-539 = experiment: Growth inhibition of human SF-539 cells measured after 48 hrs by sulforhodamine B assay; format: functional; method in brief: as §1
St-4 = experiment: Growth inhibition of human St-4 cells measured after 48 hrs by sulforhodamine B assay; format: functional; method in brief: as §1
OVCAR-5 = experiment: Growth inhibition of human OVCAR-5 cells measured after 48 hrs by sulforhodamine B assay; format: functional; method in brief: as §1
OVCAR-3 = experiment: Growth inhibition of human OVCAR-3 cells measured after 48 hrs by sulforhodamine B assay; format: functional; method in brief: as §1
HCT-15 = experiment: Growth inhibition of human HCT-15 cells measured after 48 hrs by sulforhodamine B assay; format: functional; method in brief: as §1
MDA-MB-231 = experiment: Growth inhibition of human MDA-MB-231 cells measured after 48 hrs by sulforhodamine B assay; format: functional; method in brief: as §1
MCF7 = experiment: Growth inhibition of human MCF7 cells measured after 48 hrs by sulforhodamine B assay; format: functional; method in brief: as §1
SNB-78 = experiment: Growth inhibition of human SNB-78 cells measured after 48 hrs by sulforhodamine B assay; format: functional; method in brief: as §1
MKN-45 = experiment: Growth inhibition of human MKN-45 cells measured after 48 hrs by sulforhodamine B assay; format: functional; method in brief: as §1
Histone deacetylase 1 = Histone deacetylase 1 (Homo sapiens, UniProt Q13547); experiment: Inhibition of human HDAC1 expressed in 293T cells using Ac-KGLGK(Ac)-MCA as substrate incubated for 30 mins in presence of 0.1 mM DTT by fluorescence plate reader assay; design: species or system HEK293T
Histone deacetylase 1, sequence (Q13547 whole entry): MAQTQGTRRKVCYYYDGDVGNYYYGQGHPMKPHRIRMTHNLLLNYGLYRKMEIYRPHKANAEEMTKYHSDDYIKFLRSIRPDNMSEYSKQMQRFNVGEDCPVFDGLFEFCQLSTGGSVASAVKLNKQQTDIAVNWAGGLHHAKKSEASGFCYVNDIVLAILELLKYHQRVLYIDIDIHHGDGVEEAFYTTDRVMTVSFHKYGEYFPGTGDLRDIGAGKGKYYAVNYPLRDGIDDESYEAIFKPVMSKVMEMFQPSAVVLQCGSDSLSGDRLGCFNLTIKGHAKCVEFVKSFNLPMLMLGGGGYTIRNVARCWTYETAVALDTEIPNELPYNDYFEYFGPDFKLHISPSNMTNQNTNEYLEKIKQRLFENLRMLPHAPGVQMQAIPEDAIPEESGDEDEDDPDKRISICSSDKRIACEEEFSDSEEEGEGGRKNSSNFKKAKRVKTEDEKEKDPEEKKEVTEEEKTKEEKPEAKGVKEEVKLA

HCC 2998 = experiment: Growth inhibition of human HCC 2998 cells measured after 48 hrs by sulforhodamine B assay; format: functional; method in brief: as §1
MKN-7 = experiment: Growth inhibition of human MKN-7 cells measured after 48 hrs by sulforhodamine B assay; format: functional; method in brief: as §1
NCI-H460 = experiment: Growth inhibition of human NCI-H460 cells measured after 48 hrs by sulforhodamine B assay; format: functional; method in brief: as §1
U-251 = experiment: Growth inhibition of human U-251 cells measured after 48 hrs by sulforhodamine B assay; format: functional; method in brief: as §1
DMS-273 = experiment: Growth inhibition of human DMS-273 cells measured after 48 hrs by sulforhodamine B assay; format: functional; method in brief: as §1
PC-3 = experiment: Growth inhibition of human PC-3 cells measured after 48 hrs by sulforhodamine B assay; format: functional; method in brief: as §1
RXF 631 = experiment: Growth inhibition of human RXF 631 cells measured after 48 hrs by sulforhodamine B assay; format: functional; method in brief: as §1

IC50 [1]: 8450 nM
GI50 (OVCAR-4): 87 nM
GI50 (MKN-74): 44 nM
GI50 (NCI-H23): 39 nM
GI50 (HT-29): 33 nM
GI50 (MKN-28): 270 nM
GI50 (HCT-116): 22 nM
GI50 (MKN-1): 21 nM
GI50 (OVCAR-8): 42 nM
GI50 (A549): 23 nM
GI50 (DU-145): 37 nM
GI50 (NCI-H226): 59 nM
GI50 (SK-OV-3): 23 nM
GI50 (ACHN): 200 nM
GI50 (NCI-H522): 10 nM
GI50 (OVCAR-5): 31 nM
GI50 (OVCAR-3): 40 nM
GI50 (HCT-15): 590 nM
GI50 (MDA-MB-231): 39 nM
GI50 (MCF7): 52 nM
GI50 (MKN-45): 240 nM
IC50 (Histone deacetylase 1): 0.96 nM
GI50 (HCC 2998): 27 nM
GI50 (MKN-7): 280 nM
GI50 (NCI-H460): 39 nM
GI50 (U-251): 10 nM
GI50 (PC-3): 69 nM
Compound: CC(C)C[C@H]1NC(=O)[C@H]2CSSCC/C=C/[C@H](CC(=O)N[C@H](C(C)C)C(=O)N2)OC(=O)CNC1=O
GI50 (KM12): 33 nM
GI50 [2]: 270 nM
Ratio IC50 [3]: 8804
GI50 (DMS-114): 36 nM
GI50 (SNB-75): 43 nM
GI50 (LOX IMVI): 23 nM
GI50 [4]: 70 nM
GI50 (SF-268): 11 nM
GI50 [5]: 69 nM
GI50 (SF-295): 1100 nM
GI50 (SF-539): 57 nM
GI50 (St-4): 230 nM
GI50 (SNB-78): 30 nM
GI50 (DMS-273): 74 nM
GI50 (RXF 631): 68 nM

IC50 [1]: 355 nM
GI50 (OVCAR-4): 1900 nM
GI50 (MKN-74): 500 nM
GI50 (NCI-H23): 1100 nM
GI50 (HT-29): 570 nM
GI50 (MKN-28): 2100 nM
GI50 (HCT-116): 250 nM
GI50 (MKN-1): 290 nM
GI50 (OVCAR-8): 1400 nM
GI50 (A549): 880 nM
GI50 (DU-145): 590 nM
GI50 (NCI-H226): 1200 nM
GI50 (SK-OV-3): 1200 nM
GI50 (ACHN): 11000 nM
GI50 (NCI-H522): 200 nM
GI50 (OVCAR-5): 1400 nM
GI50 (OVCAR-3): 1100 nM
GI50 (HCT-15): 26000 nM
GI50 (MDA-MB-231): 1200 nM
GI50 (MCF7): 1900 nM
GI50 (MKN-45): 1800 nM
IC50 (Histone deacetylase 1): 40.8 nM
GI50 (HCC 2998): 1100 nM
GI50 (MKN-7): 1900 nM
GI50 (NCI-H460): 1100 nM
GI50 (U-251): 1500 nM
GI50 (PC-3): 1100 nM
Compound: CC(C)[C@H]1NC(=O)C[C@H]2/C=C/CCSSC[C@@H](NC1=O)C(=O)N[C@@H](Cc1ccccc1)C(=O)NCC(=O)O2
GI50 (KM12): 740 nM
GI50 [2]: 1900 nM
Ratio IC50 [3]: 9
GI50 (DMS-114): 620 nM
GI50 (SNB-75): 1300 nM
GI50 (LOX IMVI): 160 nM
GI50 [4]: 690 nM
GI50 (SF-268): 220 nM
GI50 [5]: 1300 nM
GI50 (SF-295): 1800 nM
GI50 (SF-539): 860 nM
GI50 (St-4): 2000 nM
GI50 (SNB-78): 540 nM
GI50 (DMS-273): 1500 nM
GI50 (RXF 631): 1800 nM
